Assay results reported in ChEMBL document CHEMBL1799919, “Design, synthesis, biological evaluation, and structure-activity relationships of substituted phenyl 4-(2-oxoimidazolidin-1-yl)benzenesulfonates as new tubulin inhibitors mimicking combretastatin A-4” (J Med Chem, 2011).
The source made the active and inactive calls. No cut-off for these calls is given here.

Columns and labels:
CHO-VV 3-2 = experiment: Antiproliferative activity against colchicine- and vinblastine-resistant CHO-VV 3-2 cells after 48 hrs by sulforhodamine B assay; settings: Cricetulus griseus, CHO-VV 3-2, 48 h
M21 [1] = experiment: Disruption of cytoskeleton microtubule structure of human M21 cells at 5 times IC50 after 16 hrs by indirect immunofluorescence assay; assay type: functional, cell-based
How it was run: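 Fixed in 3.7% formaldehyde, permeabilized with saponin, and stained with anti-β-tubulin (TUB 2.1), Alexa-488 secondary and DAPI. Microtubule structure scored by fluorescence microscopy.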

MCF7 = experiment: Antiproliferative activity against human MCF7 cells after 48 hrs by sulforhodamine B assay; assay type: functional, cell-based; settings: MCF7, 48 h
L1210 = experiment: Antiproliferative activity against mouse L1210 cells after 48 hrs by sulforhodamine B assay; assay type: functional, cell-based; settings: L1210, 48 h
HT-1080 [2] = experiment: Antiproliferative activity against human HT1080 cells after 48 hrs by sulforhodamine B assay; assay type: functional, cell-based; settings: HT-1080, 48 h
M21 [3] = experiment: Cell cycle arrest in human M21 cells assessed as accumulation at G2/M phase at 5 times IC50 after 24 hrs using propidium iodide staining by flow cytometric analysis (reference value: 9%); assay type: functional
[4] = Antiproliferative activity against mouse P388D1 cells after 48 hrs by sulforhodamine B assay; assay type: functional, cell-based; settings: P388D1, 48 h
M21 [5] = experiment: Cell cycle arrest in human M21 cells assessed as accumulation at G0/G1 phase at 5 times IC50 after 24 hrs using propidium iodide staining by flow cytometric analysis (reference value: 61%); assay type: functional
M21 [6] = experiment: Antiproliferative activity against human M21 cells after 48 hrs by sulforhodamine B assay; assay type: functional, cell-based; settings: M21, 48 h
HT-1080 [7] = experiment: Antivasculogenic activity against human HT1080 cells xenografted in chicken chorioallantoic membrane assessed as inhibition of tumor growth at 3 ug per egg, iv measured on day 14 by CAM assay; assay type: functional
[8] = Antiproliferative activity against multidrug-resistant human CEM/VLB cells after 48 hrs by sulforhodamine B assay; assay type: functional
CEM-VLB = experiment: Resistant ratio of IC50 for multidrug-resistant human CEM-VLB cells to IC50 for human CEM cells; assay type: functional
How it was run: (§1)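 Ratio of the IC50 in the resistant line (CEM-VLB, CHO-TAX 5-6 or CHO-VV 3-2) to the IC50 in its parental line (CEM or CHO).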

DU-145 = experiment: Antiproliferative activity against human DU145 cells after 48 hrs by sulforhodamine B assay; assay type: functional, cell-based; settings: DU-145, 48 h
CHO-TAX 5-6 [9] = experiment: Antiproliferative activity against paclitaxel-resistant CHO-TAX 5-6 cells after 48 hrs by sulforhodamine B assay; assay type: functional, cell-based; settings: Cricetulus griseus, CHO-TAX 5-6, 48 h
[10] = Toxicity against fertilized chicken embryo assessed as mortality at 3 ug per egg, iv by CAM assay; assay type: organism-based, Gallus gallus; settings: in vivo, read-out: Activity
How it was run: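 Fertilized chicken eggs incubated 10 days with automatic turning, then static. HT-1080 cells (3.5 × 10^5 cells/egg) grafted onto exposed CAM. On day 11, drug in DMSO diluted into cremophor/ethanol/PBS (6.25/6.25/87.5 v/v) excipient, DMSO below 0.5%, 100 μL injected iv into 10-12 eggs. Eggs incubated to day 17, dead embryos counted. Untreated eggs used for normalization. Two independent experiments, at least 10 eggs each.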

CHO = experiment: Antiproliferative activity against CHO cells after 48 hrs by sulforhodamine B assay; assay type: functional, cell-based; settings: Cricetulus griseus
SK-OV-3 = experiment: Antiproliferative activity against human SKOV3 cells after 48 hrs by sulforhodamine B assay; assay type: functional, cell-based; settings: SK-OV-3, 48 h
[11] = Antiproliferative activity against mouse B16F0 cells after 48 hrs by sulforhodamine B assay; assay type: functional, cell-based; settings: B16F0, 48 h
M21 [12] = experiment: Cell cycle arrest in human M21 cells assessed as accumulation at S phase at 5 times IC50 after 24 hrs using propidium iodide staining by flow cytometric analysis (reference value: 30%); assay type: functional
HT-29 = experiment: Antiproliferative activity against human HT-29 cells after 48 hrs by sulforhodamine B assay; assay type: functional, cell-based; settings: HT-29, 48 h
CHO-TAX 5-6 [13] = experiment: Resistant ratio of IC50 for paclitaxel-resistant CHO-TAX 5-6 cells to IC50 for CHO cells; assay type: functional, Cricetulus griseus
How it was run: as §1

MDA-MB-231 [14] = experiment: Displacement of N,N'-ethylenebis(iodoacetamide) from colchicine-binding site of beta-tubulin in human MDA-MB-231 cells at 1000 times IC50 preincubated for after 2 hrs before N,N'-ethylenebis(iodoacetamide) addition measured after 1.5 hrs by chemiluminescence assay; assay type: cell-based
How it was run: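 EBI (100 μM final) added for 1.5 h at 37 °C; controls received 0.5% DMSO. Lysates (20 μg protein) run on 10% SDS-PAGE and blotted with anti-β-tubulin (TUB 2.1). β-tubulin–EBI adduct band detected by ECL.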

K562 = experiment: Antiproliferative activity against human K562 cells after 48 hrs by sulforhodamine B assay; assay type: functional, cell-based; settings: K562, 48 h
MDA-MB-231 [15] = experiment: Antiproliferative activity against human MDA-MB-231 cells after 48 hrs by sulforhodamine B assay; assay type: functional, cell-based; settings: MDA-MB-231, 48 h
CCRF-CEM = experiment: Antiproliferative activity against human CEM cells after 48 hrs by sulforhodamine B assay; assay type: functional, cell-based

Row | Structure (SMILES) | IC50 (CHO-VV 3-2) [nM] | Activity (M21 [1]) | IC50 (MCF7) [nM] | IC50 (L1210) [nM] | IC50 (HT-1080 [2]) [nM] | Activity (M21 [3]) [%] | IC50 [4] [nM] | Activity (M21 [5]) [%] | IC50 (M21 [6]) [nM] | IC50 [8] [nM] | Ratio IC50 (CEM-VLB) | IC50 (DU-145) [nM] | IC50 (CHO-TAX 5-6 [9]) [nM] | IC50 (CHO) [nM] | IC50 (SK-OV-3) [nM] | IC50 [11] [nM] | Ratio IC50 (CHO-TAX 5-6 [13]) | IC50 (K562) [nM] | IC50 (MDA-MB-231 [15]) [nM] | IC50 (CCRF-CEM) [nM] | other results
1 | O=C1NCCN1c1ccc(S(=O)(=O)Oc2cc(Cl)cc(Cl)c2)cc1 | 20 | Active | 18 | 9.6 | 18 | 79 | 7.4 | 1 | 8.2 | 19 | 1.2 | 66 | 6.1 | 17 | 16 | 41 | 0.36 | 7.2 | 26 | 16 | Activity (HT-1080 [7]): inactive; mortality [10]: 29%; Activity (M21 [12]): 20%; IC50 (HT-29): 10 nM; inhibition (MDA-MB-231 [14]): Active
2 | COc1cc2c(c(OC)c1OC)-c1ccc(OC)c(=O)cc1[C@@H](NC(C)=O)CC2 [COLCHICINE] | 620 | – | – | 6.9 | 1.1 | – | 28 | – | – | 360 | – | – | 140 | 220 | 2.1 | 13 | – | 6.8 | 2.9 | 7.9 | –
3 | CC(=O)O[C@H]1C(=O)[C@@]2(C)[C@H]([C@H](OC(=O)c3ccccc3)[C@]3(O)C[C@H](OC(=O)[C@H](O)[C@@H](NC(=O)c4ccccc4)c4ccccc4)C(C)=C1C3(C)C)[C@]1(OC(C)=O)CO[C@@H]1C[C@@H]2O [PACLITAXEL] | 140 | – | – | 0.4 | 0.15 | – | 35 | – | – | – | – | 1.3 | 520 | 170 | 2.6 | 28 | – | 0.71 | – | 0.27 | –
4 | O=C1NCCN1c1ccc(S(=O)(=O)Oc2c(F)cccc2F)cc1 | 74 | Active | 32 | 67 | 65 | 62 | 76 | 5 | 15 | 87 | 1.3 | 170 | 38 | 73 | 72 | 91 | 0.52 | 65 | 100 | 68 | Activity (HT-1080 [7]): Active; mortality [10]: 13%; Activity (M21 [12]): 33%; IC50 (HT-29): 29 nM; inhibition (MDA-MB-231 [14]): Active
5 | CC[C@]1(O)C[C@@H]2CN(CCc3c([nH]c4ccccc34)[C@@](C(=O)OC)(c3cc4c(cc3OC)N(C)[C@H]3[C@@](O)(C(=O)OC)[C@H](OC(C)=O)[C@]5(CC)C=CCN6CC[C@]43[C@@H]65)C2)C1 [VINBLASTINE] | 66 | – | – | 0.16 | 0.099 | – | 1.8 | – | – | 600 | 1579 | 0.063 | 6.9 | 17 | 0.039 | 0.099 | 0.41 | 0.36 | 0.12 | 0.38 | –
6 | CCOc1cccc(OS(=O)(=O)c2ccc(N3CCNC3=O)cc2)c1 | 39 | Active | 19 | 19 | 34 | 78 | 20 | 2 | 12 | 32 | 1.6 | 72 | 12 | 32 | 42 | 65 | 0.38 | 18 | 55 | 20 | Activity (HT-1080 [7]): Active; mortality [10]: 13%; Activity (M21 [12]): 20%; IC50 (HT-29): 18 nM; inhibition (MDA-MB-231 [14]): Active
7 | COc1cc(OC)cc(OS(=O)(=O)c2ccc(N3CCNC3=O)cc2)c1 | 15 | Active | 10 | 6.4 | 8.2 | 75 | 7.8 | 1 | 4.3 | 9.2 | 1.3 | 25 | 5.2 | 7.3 | 6.8 | 25 | 0.71 | 7.5 | 14 | 7.1 | Activity (HT-1080 [7]): 56%; mortality [10]: 10%; Activity (M21 [12]): 24%; IC50 (HT-29): 8 nM; inhibition (MDA-MB-231 [14]): Active
8 | O=C1NCCN1c1ccc(S(=O)(=O)Oc2cccc(Cl)c2)cc1 | 20 | Active | 13 | 17 | 19 | 79 | 19 | 2 | 9.2 | 20 | 1.2 | 58 | 9.3 | 18 | 22 | 46 | 0.52 | 16 | 45 | 17 | Activity (HT-1080 [7]): 46%; mortality [10]: 0%; Activity (M21 [12]): 19%; IC50 (HT-29): 15 nM; inhibition (MDA-MB-231 [14]): Active
